Columns and labels:
[1] = target: T1, Adenosine receptor A3 (Homo sapiens) (UniProt P0DMS8); assay: (§1) Displacement of specific [125 I]AB-MECA binding at human Adenosine A3 receptor expressed in HEK cells; assay type: cell-based; conditions: HEK293
T1 sequence (whole entry): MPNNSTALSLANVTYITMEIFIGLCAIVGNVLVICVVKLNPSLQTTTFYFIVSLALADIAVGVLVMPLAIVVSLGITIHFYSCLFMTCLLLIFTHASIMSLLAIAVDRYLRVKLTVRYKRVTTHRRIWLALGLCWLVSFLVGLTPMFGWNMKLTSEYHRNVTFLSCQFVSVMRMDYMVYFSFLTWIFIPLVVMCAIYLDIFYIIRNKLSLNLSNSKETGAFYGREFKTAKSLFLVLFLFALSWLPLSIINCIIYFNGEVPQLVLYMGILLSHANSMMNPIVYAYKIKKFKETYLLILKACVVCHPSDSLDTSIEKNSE

[2] = target: Adenosine receptor A2a (Rattus norvegicus, UniProt P30543); assay: Inhibition of [3H]-CGS- 21680 binding to Adenosine A2A receptor in rat striatal membranes.; assay type: cell membranes, Membrane
Adenosine receptor A2a, sequence (P30543 whole entry): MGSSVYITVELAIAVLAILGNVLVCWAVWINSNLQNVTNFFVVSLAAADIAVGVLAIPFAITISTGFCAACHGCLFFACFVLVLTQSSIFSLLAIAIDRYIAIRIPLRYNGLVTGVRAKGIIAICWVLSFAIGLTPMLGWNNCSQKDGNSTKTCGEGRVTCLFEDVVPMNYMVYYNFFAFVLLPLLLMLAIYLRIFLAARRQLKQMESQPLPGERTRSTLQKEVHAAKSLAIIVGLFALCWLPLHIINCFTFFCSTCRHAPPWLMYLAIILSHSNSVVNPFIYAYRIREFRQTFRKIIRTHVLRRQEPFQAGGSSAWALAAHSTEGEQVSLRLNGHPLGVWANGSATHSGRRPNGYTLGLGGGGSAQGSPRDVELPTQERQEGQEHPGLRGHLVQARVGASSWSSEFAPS

[3] = target: T2, Adenosine receptor A1 (Rattus norvegicus, UniProt P25099); assay: Displacement of specific [3H]-CGS- 21680R-PIA binding to Adenosine A1 receptor in rat brain membranes.; assay type: cell membranes; conditions: in the assay text read “[3H]R-PIA” for “[3H]-CGS- 21680R-PIA”
T2 sequence (P25099 whole entry): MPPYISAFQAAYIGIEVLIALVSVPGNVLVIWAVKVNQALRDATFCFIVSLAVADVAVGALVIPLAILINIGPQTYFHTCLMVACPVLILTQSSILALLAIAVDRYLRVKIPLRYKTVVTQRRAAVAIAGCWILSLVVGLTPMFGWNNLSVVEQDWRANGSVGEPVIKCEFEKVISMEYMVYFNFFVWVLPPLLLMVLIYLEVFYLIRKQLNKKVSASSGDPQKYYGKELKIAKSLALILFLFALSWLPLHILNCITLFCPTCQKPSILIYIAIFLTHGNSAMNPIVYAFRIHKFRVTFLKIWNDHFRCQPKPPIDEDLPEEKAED
In short: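 A1 binding used [3H]R-PIA on rat cerebral cortex membranes. Adenosine deaminase (3 units/mL) was included in membrane preparation, in a 30 min preincubation at 30 °C, and throughout radioligand incubation. Competitors were DMSO stocks diluted in buffer, with DMSO never above 2%.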

[4] = target: T3, Adenosine receptor A3 (Homo sapiens, UniProt P0DMS8); assay: as §1; assay type: cell-based, HEK293
T3 sequence (P0DMS8 whole entry): T1 sequence (whole entry)
In short: (§2)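 Membranes from HEK-293 cells stably expressing human A3 receptor (clone HS-21a), or from CHO cells stably expressing rat A3 receptor (rat: n = 3-5), in 50 mM Tris, 10 mM Mg2+, 1 mM EDTA, pH 8.0. Membranes at 0.3 mg protein/mL with [125I]AB-MECA at 0.3 nM final. Nonspecific binding defined with R-PIA. Competitors were dissolved in DMSO (≤2% final) and tested at ≥5 concentrations spanning 3 log units. Bound ligand was separated by GF/B filtration with three buffer rinses; Ki was derived.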

[5] = organism: Rattus norvegicus; assay: Ratio of binding affinities for rat A1 receptor against human A3 receptor, [Ki(rA1) / Ki (hA3)].
In short: (§3)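 Ratio of Ki values from binding assays. For A3, [125I]AB-MECA (final 0.3 nM) bound membranes of HEK-293 cells expressing human A3 (clone HS-21a) or CHO cells expressing rat A3, in Tris/Mg2+/EDTA buffer at pH 8.0. For rat A1, [3H]R-PIA bound cerebral cortex membranes, with adenosine deaminase (3 units/mL) present, including a 30 min preincubation at 30 °C.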

[6] = target: Adenosine receptor A2a (Rattus norvegicus) (UniProt P30543); assay: Displacement of specific [3H]-CGS- 21680 binding to Adenosine A2A receptor in rat striatal membranes; assay type: cell membranes; design: concentration or dose not given beside the values; conditions: Membrane, concentration not given here
Adenosine receptor A2a (Rattus norvegicus), sequence (P30543 whole entry): as the sequence (P30543 whole entry) above
In short: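 Rat striatal membranes labelled with [3H]CGS 21680 for A2A binding. Adenosine deaminase (3 units/mL) was present during membrane preparation, during a 30 min preincubation at 30 °C, and during radioligand incubation. Competitors were dissolved in DMSO and diluted in buffer (DMSO ≤2%).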

[7] = target: T1, Adenosine receptor A3 (Homo sapiens); assay: as §1; assay type: cell-based; conditions: HEK293; concentration not given here; in short: as §2
[8] = target: T4, Adenosine receptor A3 (Rattus norvegicus, UniProt P28647); assay: Displacement of specific [125I]AB-MECA binding at rat Adenosine A3 receptor stably expressed in CHO cells; assay type: cell-based
T4 sequence (P28647 whole entry): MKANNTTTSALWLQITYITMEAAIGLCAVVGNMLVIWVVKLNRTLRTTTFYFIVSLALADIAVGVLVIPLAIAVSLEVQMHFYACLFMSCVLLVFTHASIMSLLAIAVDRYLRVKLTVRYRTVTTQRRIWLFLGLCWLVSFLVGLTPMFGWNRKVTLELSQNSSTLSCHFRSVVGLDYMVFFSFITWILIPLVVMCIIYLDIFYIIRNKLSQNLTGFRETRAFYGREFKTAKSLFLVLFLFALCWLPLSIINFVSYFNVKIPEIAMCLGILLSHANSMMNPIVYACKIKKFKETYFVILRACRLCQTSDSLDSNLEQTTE

[9] = organism: Rattus norvegicus; assay: Ratio of the binding affinities against rat A3 receptor / human A3 receptor, Ki(rA1) / Ki (hA3).; in short: as §3
[10] = organism: Rattus norvegicus; assay: Ratio of the binding affinities against rat A3 receptor / rat A3 receptor, Ki(rA1) / Ki (rA3).; in short: as §3

SMILES | pKi [1] | Ki [2] | Ki [3] | Ki [4] | Ratio [5] | also measured
CCSC(=O)c1c(CC)nc(-c2ccccc2)c(C(=O)OCCO)c1CC | 6.73 |  |  |  |  | 
CCOC(=O)c1c(C)nc(-c2ccccc2)c(C(=O)OCc2ccccc2)c1C#Cc1ccccc1 | 5.56 |  |  |  |  | 
CCCSC(=O)c1c(CC)nc(-c2ccccc2)c(C(=O)OCC)c1CC | 7.8 |  |  |  |  | 
CCOC(=O)c1c(C)nc(-c2ccccc2)c(C(=O)OCC)c1CC | 6.75 |  |  |  |  | 
CCCOC(=O)c1c(-c2ccccc2)nc(CC)c(C(=O)SCCF)c1CCC | 7.26 | 24.8 µM | 8.22 µM | 0.0551 µM | 150 | 
CCOC(=O)c1c(-c2ccccc2)nc(C2CCC2)c(C(=O)SCC)c1CC | 6.84 |  |  |  |  | 
CCOC(=O)c1c(C)nc(-c2ccccc2)c(C(=O)OCC)c1C | 5.35 |  |  |  |  | 
CCSC(=O)c1c(C)nc(-c2ccccc2)c(C(=O)OCc2ccccc2)c1CC | 5.58 |  |  |  |  | 
CCCOC(=O)c1c(-c2ccc(F)cc2)nc(CC)c(C(=O)SCC)c1CCC | 7.51 |  | 41 µM | 0.0311 µM | 1300 | inhibition [6]: 50%
CCOC(=O)c1c(-c2ccccc2)nc(C)c(C(=O)SCC)c1CC | 7.37 |  |  |  |  | 
CCOC(=O)c1c(-c2ccccc2)nc(CC)c(C(=O)SCC)c1CCN1C(=O)c2ccccc2C1=O | 6.61 | 1.14 µM | 0.49 µM | 0.243 µM | 2 | 
CCCOC(=O)c1c(-c2ccccc2)nc(CC)c(C(=O)SCCO)c1CCC | 7.29 | 5.59 µM | 10.8 µM | 0.0511 µM | 210 | 
CCCOC(=O)c1c(-c2ccccc2)nc(CCO)c(C(=O)SCC)c1CCC |  | 29.1 µM | 5.94 µM |  |  | inhibition [7]: 16%
CCOC(=O)c1c(-c2cccc(Cl)c2)nc(CC)c(C(=O)SCC)c1CC | 7.87 |  |  |  |  | 
CCCc1c2c(nc(-c3ccccc3)c1C(=O)OCC)CCSC2=O |  | 43.6 µM | 25.1 µM |  |  | 
CCCOC(=O)c1c(-c2ccccc2)nc(CC)c(C(=O)SCC)c1CCCF | 7.22 | 27.4 µM | 8.09 µM | 0.0599 µM | 140 | Ki [8]: 0.9 µM; Ratio [9]: 15; Ratio [10]: 9
CCOC(=O)c1c(-c2ccccc2)nc(C)c(C(=O)SCCOC)c1CC | 6.78 |  |  |  |  | 
CCCc1c(C(=O)SCC)c(CC)nc(-c2ccccc2)c1C(=O)OCC(F)(F)C(F)(F)F | 6.35 | 14 µM | 5.68 µM | 0.446 µM | 13 | 
CCCc1nc(-c2ccccc2)c(C(=O)OCC)c(CC)c1C(=O)SCC | 7.48 |  |  |  |  | 
CCSC(=O)c1c(CC)nc(-c2ccccc2)c(C(=O)OCCF)c1CC | 8.37 | 7.33 µM | 11.5 µM |  | 2700 | Ki [8]: 0.6 µM; Ratio [9]: 140; Ratio [10]: 19
CCOC(=O)c1c(C)nc(C2CCC2)c(C(=O)OCc2ccccc2)c1C#Cc1ccccc1 | 5.62 |  |  |  |  | 
CCCOC(=O)c1c(-c2ccccc2)nc(CC)c(C(=O)SCC)c1CCC | 7.72 | 2.05 µM | 15.6 µM | 0.0189 µM |  | Ratio [9]: 6; Ratio [10]: 140
CCCOC(=O)c1c(-c2ccccc2)nc(CC)c(C(=O)SCC)c1CCSC(C)=O | 6.91 |  | 9.8 µM | 0.124 µM | 79 | inhibition [6]: 28%

Source: ChEMBL document CHEMBL1132588, “Synthesis, CoMFA analysis, and receptor docking of 3,5-diacyl-2, 4-dialkylpyridine derivatives as selective A3 adenosine receptor antagonists” (J Med Chem, 1999)
